Data published in ChEMBL document CHEMBL1811906, “Synthesis and evaluation of strand and turn modified ring-extended gramicidin S derivatives” (Bioorg Med Chem, 2011).
≈ marks a conversion by molar mass, not a printed value. Residues, ends and D or L forms follow the SMILES beside them.

What was measured:
Enterococcus faecalis = assay: Antimicrobial activity against Enterococcus faecalis ATCC 29212 after 24 hrs by broth dilution method; type: functional; conditions: ATCC 29212, 24 h
Summary of the method: (§1)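 Strains stored at −70 °C, grown at 30 °C on blood agar, suspended in physiological saline to OD595 0.1, diluted 10× in saline. 2 µL inoculum added to 100 µL nutrient broth with yeast extract. Peptides dissolved in ethanol (4 g/L), diluted in water (1 g/L), then two-fold in broth (64 to 1 mg/L). Incubated at 30 °C; MIC read as lowest concentration inhibiting growth at 24 h.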

Staphylococcus aureus = assay: Antimicrobial activity against Staphylococcus aureus ATCC 29213 after 24 hrs by broth dilution method; type: functional; conditions: ATCC 29213, 24 h; summary of the method: as §1
Pseudomonas aeruginosa = assay: Antimicrobial activity against Pseudomonas aeruginosa ATCC 27853 after 24 hrs by broth dilution method; type: functional; conditions: ATCC 27853, 24 h; summary of the method: as §1
Proteus mirabilis = assay: Antimicrobial activity against Proteus mirabilis 1190901236 after 24 hrs by broth dilution method; type: functional; conditions: Proteus mirabilis, 1190901236, 24 h; summary of the method: as §1
Bacillus cereus = assay: Antimicrobial activity against Bacillus cereus ATCC 11778 after 24 hrs by broth dilution method; type: functional; conditions: ATCC 11778, 24 h; summary of the method: as §1
[1] = system: Staphylococcus epidermidis; assay: Antimicrobial activity against Staphylococcus epidermidis ATCC 12228 after 24 hrs by broth dilution method; type: functional; conditions: ATCC 12228, 24 h; summary of the method: as §1
Enterobacter cloacae = assay: Antimicrobial activity against Enterobacter cloacae 1190900252 after 24 hrs by broth dilution method; type: functional; conditions: Enterobacter cloacae, 1190900252, 24 h; summary of the method: as §1
Klebsiella pneumoniae = assay: Antimicrobial activity against Klebsiella pneumoniae 1190901525 after 24 hrs by broth dilution method; type: functional; conditions: Klebsiella pneumoniae, 1190901525, 24 h; summary of the method: as §1
[2] = Toxicity in human erythrocytes assessed as hemolytic activity after 4 hrs; type: cell-based; conditions: erythrocyte
Summary of the method: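 Heparinized fresh blood spun at 1000 g, 10 °C; erythrocytes washed three times in 0.85% saline and diluted to 1/25 packed volume. Peptide stocks 1.5 mM in 30% DMSO/saline, serially two-fold diluted in saline. Cells added, then incubated 4 h at 37 °C and centrifuged. Supernatant A405 read against 1% Triton X-100 as full lysis; single experiment run in triplicate.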

Escherichia coli = assay: Antimicrobial activity against Escherichia coli ATCC 25922 after 24 hrs by broth dilution method; type: functional; conditions: ATCC 25922, 24 h; summary of the method: as §1

Compound	MIC (Enterococcus faecalis) [µg/mL]	MIC (Staphylococcus aureus) [µg/mL]	MIC (Pseudomonas aeruginosa) [µg/mL]	MIC (Proteus mirabilis) [µg/mL]	MIC (Bacillus cereus) [µg/mL]	MIC [1] [µg/mL]	MIC (Enterobacter cloacae) [µg/mL]	MIC (Klebsiella pneumoniae) [µg/mL]	HD100 [2] [µM]	MIC (Escherichia coli) [µg/mL]
CC(C)C[C@@H]1NC(=O)[C@H](CCCN)NC(=O)[C@H](C(C)C)NC(=O)[C@@H]2CCCN2C(=O)[C@@H](Cc2ccccc2)NC(=O)[C@H](CC(C)C)NC(=O)[C@H](CCCN)NC(=O)[C@H](C(C)C)NC(=O)[C@H](CCCN)NC(=O)[C@H](CC(C)C)NC(=O)[C@@H]2O[C@H](CNC(=O)[C@H](C(C)C)NC(=O)[C@@H](CCCN)NC1=O)[C@@H](OCc1ccccc1)[C@@H]2O	32 (≈ 20.2 µM)	16 (≈ 10.1 µM)	64 (≈ 40.3 µM)	> 64	8 (≈ 5.04 µM)	8 (≈ 5.04 µM)	32 (≈ 20.2 µM)	32 (≈ 20.2 µM)	500	32 (≈ 20.2 µM)
CC(C)C[C@@H]1NC(=O)[C@H](CCCN)NC(=O)[C@H](C(C)C)NC(=O)[C@@H]2CCCN2C(=O)[C@@H](Cc2ccccc2)NC(=O)[C@H](CC(C)C)NC(=O)[C@H](CCCN)NC(=O)[C@H](C(C)C)NC(=O)[C@H](CCCN)NC(=O)[C@H](CC(C)C)NC(=O)[C@@H]2CCCN2C(=O)[C@@H](Cc2ccccc2)NC(=O)[C@H](C(C)C)NC(=O)[C@H](CCCN)NC1=O	8 (≈ 5.06 µM)	16 (≈ 10.1 µM)	64 (≈ 40.5 µM)	> 64	16 (≈ 10.1 µM)	8 (≈ 5.06 µM)	64 (≈ 40.5 µM)	64 (≈ 40.5 µM)	3.9	32 (≈ 20.2 µM)
CC(C)C[C@@H]1NC(=O)[C@H](CCCN)NC(=O)[C@H](C(C)C)NC(=O)[C@@H]2CCCN2C(=O)[C@@H](Cc2ccccc2)NC(=O)[C@H](CC(C)C)NC(=O)[C@H](CCCN)NC(=O)[C@H](C(C)C)NC(=O)[C@H](CCCN)NC(=O)[C@H](CC(C)C)NC(=O)[C@@H]2O[C@H](CNC(=O)[C@H](C(C)C)NC(=O)[C@H](CCCN)NC1=O)[C@@H](OCc1ccccc1)[C@@H]2O	8 (≈ 5.04 µM)	4 (≈ 2.52 µM)	16 (≈ 10.1 µM)	> 64	4 (≈ 2.52 µM)	4 (≈ 2.52 µM)	16 (≈ 10.1 µM)	16 (≈ 10.1 µM)	15.6	16 (≈ 10.1 µM)
CC(C)C[C@@H]1NC(=O)[C@H](CCCN)NC(=O)[C@H](C(C)C)NC(=O)[C@@H]2CCCN2C(=O)[C@@H](Cc2ccccc2)NC(=O)[C@H](CC(C)C)NC(=O)[C@H](CCCN)NC(=O)[C@H](C(C)C)NC(=O)[C@H](CCCN)NC(=O)[C@H](CC(C)C)NC(=O)[C@@H]2O[C@H](CNC(=O)[C@H](C(C)C)NC(=O)[C@@H](CCCN)NC1=O)[C@@H](O)[C@@H]2O	> 64	> 64	> 64	> 64	64 (≈ 42.8 µM)	16 (≈ 10.7 µM)	64 (≈ 42.8 µM)	> 64	> 500	64 (≈ 42.8 µM)
CC(C)C[C@@H]1NC(=O)[C@H](CCCN)NC(=O)[C@H](C(C)C)NC(=O)[C@@H]2CCCN2C(=O)[C@@H](Cc2ccccc2)NC(=O)[C@H](CC(C)C)NC(=O)[C@H](CCCN)NC(=O)[C@H](C(C)C)NC(=O)[C@H](CCCN)NC(=O)[C@H](CC(C)C)NC(=O)[C@@H]2O[C@H](CNC(=O)[C@H](C(C)C)NC(=O)[C@@H](CCCN)NC1=O)[C@@H](OCc1ccccc1)[C@@H]2OCc1ccccc1	16 (≈ 9.54 µM)	8 (≈ 4.77 µM)	64 (≈ 38.2 µM)	> 64	8 (≈ 4.77 µM)	8 (≈ 4.77 µM)	32 (≈ 19.1 µM)	32 (≈ 19.1 µM)	500	32 (≈ 19.1 µM)
CC(C)C[C@@H]1NC(=O)[C@H](CCCCN)NC(=O)[C@H](C(C)C)NC(=O)[C@@H]2CCCN2C(=O)[C@@H](Cc2ccc(O)cc2)NC(=O)[C@H](CC(C)C)NC(=O)[C@H](CCCCN)NC(=O)[C@H](C(C)C)NC(=O)[C@H](CCCCN)NC(=O)[C@H](CC(C)C)NC(=O)[C@@H]2CCCN2C(=O)[C@@H](Cc2ccc(O)cc2)NC(=O)[C@H](C(C)C)NC(=O)[C@H](CCCCN)NC1=O (HELM PEPTIDE1{K.L.K.V.[dY].P.L.K.V.K.L.[dY].P.V}$PEPTIDE1,PEPTIDE1,1:R1-14:R2$$$V2.0)	32 (≈ 19.2 µM)	> 64	> 64	> 64	32 (≈ 19.2 µM)	64 (≈ 38.3 µM)	> 64	> 64	3.9	> 64
CC(C)C[C@@H]1NC(=O)[C@H](CCCN)NC(=O)[C@H](C(C)C)NC(=O)[C@@H]2CCCN2C(=O)[C@@H](Cc2ccccc2)NC(=O)[C@H](CC(C)C)NC(=O)[C@H](CCCN)NC(=O)[C@H](C(C)C)NC(=O)[C@H](CCCN)NC(=O)[C@H](CC(C)C)NC(=O)[C@@H]2CCCN2C(=O)[C@@H](Cc2ccccc2)NC(=O)[C@H](C(C)C)NC(=O)[C@@H](CCCN)NC1=O	16 (≈ 10.1 µM)	8 (≈ 5.06 µM)	8 (≈ 5.06 µM)	> 64	16 (≈ 10.1 µM)	8 (≈ 5.06 µM)	32 (≈ 20.2 µM)	32 (≈ 20.2 µM)	125	64 (≈ 40.5 µM)
CC(C)C[C@@H]1NC(=O)[C@H](CCCN)NC(=O)[C@H](C(C)C)NC(=O)[C@@H]2CCCN2C(=O)[C@@H](Cc2ccccc2)NC(=O)[C@H](CC(C)C)NC(=O)[C@H](CCCN)NC(=O)[C@H](C(C)C)NC(=O)[C@H](CCCN)NC(=O)[C@H](CC(C)C)NC(=O)[C@@H]2O[C@H](CNC(=O)[C@H](C(C)C)NC(=O)[C@H](CCCN)NC1=O)[C@@H](OCc1ccccc1)[C@@H]2OCc1ccccc1	8 (≈ 4.77 µM)	4 (≈ 2.38 µM)	16 (≈ 9.54 µM)	> 64	2 (≈ 1.19 µM)	4 (≈ 2.38 µM)	32 (≈ 19.1 µM)	32 (≈ 19.1 µM)	15.6	16 (≈ 9.54 µM)
CC(C)C[C@@H]1NC(=O)[C@H](CCCN)NC(=O)[C@H](C(C)C)NC(=O)[C@@H]2CCCN2C(=O)[C@@H](Cc2ccccc2)NC(=O)[C@H](CC(C)C)NC(=O)[C@H](CCCN)NC(=O)[C@H](C(C)C)NC(=O)[C@H](CCCN)NC(=O)[C@H](CC(C)C)NC(=O)[C@@H]2O[C@H](CNC(=O)[C@H](C(C)C)NC(=O)[C@H](CCCN)NC1=O)[C@@H](O)[C@@H]2O	8 (≈ 5.34 µM)	8 (≈ 5.34 µM)	16 (≈ 10.7 µM)	> 64	4 (≈ 2.67 µM)	4 (≈ 2.67 µM)	16 (≈ 10.7 µM)	16 (≈ 10.7 µM)	31.3	8 (≈ 5.34 µM)
CC(C)C[C@@H]1NC(=O)[C@H](CCCCN)NC(=O)[C@H](C(C)C)NC(=O)[C@@H]2CCCN2C(=O)[C@@H](Cc2ccc(O)cc2)NC(=O)[C@H](CC(C)C)NC(=O)[C@H](CCCCN)NC(=O)[C@H](C(C)C)NC(=O)[C@H](CCCCN)NC(=O)[C@H](CC(C)C)NC(=O)[C@@H]2CCCN2C(=O)[C@@H](Cc2ccc(O)cc2)NC(=O)[C@H](C(C)C)NC(=O)[C@@H](CCCCN)NC1=O (HELM PEPTIDE1{K.L.[dK].V.[dY].P.L.K.V.K.L.[dY].P.V}$PEPTIDE1,PEPTIDE1,1:R1-14:R2$$$V2.0)	64 (≈ 38.3 µM)	64 (≈ 38.3 µM)	> 64	> 64	16 (≈ 9.58 µM)	8 (≈ 4.79 µM)	64 (≈ 38.3 µM)	64 (≈ 38.3 µM)	500	64 (≈ 38.3 µM)
